Measurements as given in ChEMBL document CHEMBL3286164, “Anti-proliferative effect of chalcone derivatives through inactivation of NF-κB in human cancer cells” (Bioorg Med Chem, 2014).

Columns and labels:
[1] = Antiproliferative activity against human NUGC3 cells by SRB method; format: functional; conditions: NUGC-3
How it was run: (§1)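 GI50 against human cancer cell lines is the mean of three independent experiments.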

[2] = test system: NCI-H23; experiment: Antiproliferative activity against human NCI-H23 cells by SRB method; format: functional; how it was run: as §1
[3] = test system: MDA-MB-231; experiment: Antiproliferative activity against human MDA-MB-231 cells by SRB method; format: functional; how it was run: as §1
[4] = test system: ACHN; experiment: Antiproliferative activity against human ACHN cells by SRB method; format: functional; how it was run: as §1
[5] = Antiproliferative activity against human HCT15 cells by SRB method; format: functional; conditions: HCT-15; how it was run: as §1
[6] = target: Nuclear factor NF-kappa-B complex (Homo sapiens, UniProt P19838+Q00653+Q04206); experiment: Inhibition of NF-kappaB in human THP1 cells incubated for 2 hrs prior to LPS challenge measured after 16 hrs by SEAP assay; format: cell-based, THP-1
How it was run: (§2)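 Reporter cells: RAW 264.7 carrying stably integrated pNF-κB-SEAP-NPT, or THP-1 transfected with pNF-κB-SEAP. Cells were pretreated with compound for 2 h, then stimulated with LPS (1 µg/ml) for 16 h. Culture-medium aliquots were heated at 65 °C for 5 min and incubated with 4-methylumbelliferyl phosphate (500 µM) in the dark for 1 h. Fluorescence was read at ex 360/em 449 nm as RFU. IC50 is the mean of three experiments.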

[7] = test system: PC-3; experiment: Antiproliferative activity against human PC3 cells by SRB method; format: functional; how it was run: as §1
[8] = Inhibition of NF-kappaB in mouse RAW264.7 cells incubated for 2 hrs prior to LPS challenge measured after 16 hrs by SEAP assay; format: cell-based; how it was run: as §2

Nuclear factor NF-kappa-B complex, sequence (P19838 1-433 limits assumed): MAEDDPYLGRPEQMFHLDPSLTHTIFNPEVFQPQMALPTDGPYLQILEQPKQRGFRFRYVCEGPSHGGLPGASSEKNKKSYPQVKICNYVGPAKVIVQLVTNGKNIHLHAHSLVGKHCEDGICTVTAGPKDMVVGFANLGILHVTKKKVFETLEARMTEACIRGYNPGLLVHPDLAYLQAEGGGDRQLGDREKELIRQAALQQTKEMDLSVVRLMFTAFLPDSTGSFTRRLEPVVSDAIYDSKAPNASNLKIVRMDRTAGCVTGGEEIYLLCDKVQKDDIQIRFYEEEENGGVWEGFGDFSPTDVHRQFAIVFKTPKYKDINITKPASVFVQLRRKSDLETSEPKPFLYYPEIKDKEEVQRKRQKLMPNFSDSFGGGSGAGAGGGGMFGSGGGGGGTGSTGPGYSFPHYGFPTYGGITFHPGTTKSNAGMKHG
Nuclear factor NF-kappa-B complex, sequence (Q00653 1-454 limits assumed): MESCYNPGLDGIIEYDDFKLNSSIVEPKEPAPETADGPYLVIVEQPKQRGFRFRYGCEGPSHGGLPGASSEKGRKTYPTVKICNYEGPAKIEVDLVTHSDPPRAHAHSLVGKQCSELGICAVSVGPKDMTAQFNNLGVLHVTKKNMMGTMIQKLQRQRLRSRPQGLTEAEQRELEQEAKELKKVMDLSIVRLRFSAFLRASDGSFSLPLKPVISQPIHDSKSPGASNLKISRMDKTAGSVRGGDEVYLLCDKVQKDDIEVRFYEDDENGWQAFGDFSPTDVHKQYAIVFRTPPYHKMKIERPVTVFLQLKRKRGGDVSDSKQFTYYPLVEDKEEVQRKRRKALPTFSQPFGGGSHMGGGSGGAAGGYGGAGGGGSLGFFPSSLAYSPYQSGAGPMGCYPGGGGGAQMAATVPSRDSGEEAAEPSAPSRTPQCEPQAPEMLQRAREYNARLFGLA
Nuclear factor NF-kappa-B complex, sequence (Q04206 whole entry): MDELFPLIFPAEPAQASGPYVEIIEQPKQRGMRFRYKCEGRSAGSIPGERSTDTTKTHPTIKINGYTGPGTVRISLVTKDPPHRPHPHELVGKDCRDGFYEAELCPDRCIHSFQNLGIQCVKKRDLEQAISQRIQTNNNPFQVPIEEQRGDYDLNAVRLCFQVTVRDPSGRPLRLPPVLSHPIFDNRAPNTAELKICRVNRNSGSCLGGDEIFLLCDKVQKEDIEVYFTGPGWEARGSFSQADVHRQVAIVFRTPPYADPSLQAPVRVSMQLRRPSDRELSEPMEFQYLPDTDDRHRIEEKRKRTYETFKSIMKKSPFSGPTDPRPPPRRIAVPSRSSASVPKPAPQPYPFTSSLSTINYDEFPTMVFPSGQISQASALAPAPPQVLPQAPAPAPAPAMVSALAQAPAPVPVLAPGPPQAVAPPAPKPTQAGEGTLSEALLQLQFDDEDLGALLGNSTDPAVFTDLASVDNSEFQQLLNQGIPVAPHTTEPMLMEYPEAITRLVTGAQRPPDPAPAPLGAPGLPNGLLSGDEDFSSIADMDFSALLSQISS

Row | SMILES | GI50 [1] [µM] | GI50 [2] [µM] | GI50 [3] [µM] | GI50 [4] [µM] | GI50 [5] [µM] | IC50 [6] [µM] | GI50 [7] [µM] | IC50 [8] [µM]
1 | CC(C)(C)CCOc1cccc(O)c1C(=O)CCc1ccc(O)cc1 | > 30 | > 30 | > 30 | > 30 | > 30 | > 30 | > 30 | –
2 | CCCCOc1cccc(O)c1C(=O)/C=C/c1ccc(O)cc1 | > 30 | > 30 | > 30 | > 30 | > 30 | > 30 | > 30 | –
3 | O=C(/C=C/c1ccc(O)cc1)c1c(O)cccc1OCC12CC3CC(CC(C3)C1)C2 | > 30 | > 30 | > 30 | > 30 | > 30 | > 30 | > 30 | –
4 | CC(C)(C)CCOc1cccc(O)c1C(=O)/C=C/c1ccc(O)cc1 | 3.3 | 3.13 | 2.38 | 3.14 | 3.43 | 3 | 3.22 | –
5 | COc1cccc(OCCC(C)(C)C)c1C(=O)/C=C/c1ccc(O)cc1 | > 30 | > 30 | > 30 | > 30 | > 30 | > 30 | > 30 | –
6 | CC(C)CCCOc1cccc(O)c1C(=O)/C=C/c1ccc(O)cc1 | 3.52 | 11.3 | 3.48 | 3.63 | 11.6 | 11 | 3.6 | –
7 | CCCCCCOc1cccc(O)c1C(=O)/C=C/c1ccc(O)cc1 | > 30 | > 30 | > 30 | > 30 | > 30 | – | > 30 | –
8 | O=C(/C=C/c1ccc(O)cc1)c1c(O)cccc1OCC1CCCCC1 | > 30 | > 30 | > 30 | > 30 | > 30 | – | > 30 | –
9 | O=C(/C=C/c1ccc(O)cc1)c1c(O)cccc1OCCC1CCCCC1 | > 30 | > 30 | > 30 | > 30 | > 30 | > 30 | > 30 | –
10 | CC(C)CCOc1cccc(O)c1C(=O)/C=C/c1ccc(O)cc1 | 12.4 | 12.1 | 10.3 | 11.3 | 10.6 | – | 11.5 | 10
11 | CC(C)(C)CCOc1cccc(O)c1C(=O)/C=C/c1ccc(C(=O)O)cc1 | 5.44 | 4.77 | 11.2 | 8.45 | 2.17 | 2.8 | 6.5 | –
12 | CC(C)(C)CCOc1cccc(O)c1C(=O)/C=C/c1ccc(S(N)(=O)=O)cc1 | 1.17 | 2.95 | 2.11 | 3.3 | 2.93 | 1.2 | 3.25 | –
13 | COc1cccc2c1C(=O)c1c(O)c3c(c(O)c1C2=O)C[C@@](O)(C(=O)CO)C[C@@H]3O[C@H]1C[C@H](N)[C@H](O)[C@H](C)O1 [DOXORUBICIN] | 1 | – | – | – | – | – | – | –
14 | CC(C)COc1cccc(O)c1C(=O)/C=C/c1ccc(O)cc1 | 2.98 | 3.22 | 3.52 | 3.29 | 2.6 | 8 | 2.97 | –
15 | CC(C)=CCOc1cccc(O)c1C(=O)/C=C/c1ccc(O)cc1 | > 30 | > 30 | > 30 | > 30 | > 30 | > 30 | > 30 | –
16 | O=C(/C=C/c1ccc(O)cc1)c1c(O)cccc1OCCC1CCCC1 | 3.2 | 3.37 | 3.34 | 3.4 | 3.31 | 18 | 3.48 | –
17 | CCC(CC)COc1cccc(O)c1C(=O)/C=C/c1ccc(O)cc1 | 1.96 | 3.21 | 3.13 | 3.37 | 3.42 | 12 | 3.39 | –
18 | O=C(/C=C/c1ccc(O)cc1)c1c(O)cccc1OCC1CCCC1 | 2.14 | 3.16 | 3.41 | 3.51 | 3.41 | 13 | 3.04 | –
19 | O=C(/C=C/c1ccc(O)cc1)c1c(O)cccc1OCc1ccccc1 | > 30 | > 30 | > 30 | > 30 | > 30 | – | > 30 | –
